Consider 1 molecule from ChEMBL document CHEMBL4610116, “Salicylanilide Analog Minimizes Relapse of Clostridioides difficile Infection in Mice” (J Med Chem, 2020).

Molecules are shown by their SMILES. Values after ≈ are worked out from the molar mass of the structure shown. Active and inactive are the calls of the source. The calls are words filed in the database; no cut-off is given here.

In general, MIC refers to the lowest concentration found to suppress growth. As a reminder, the half-life is how long it takes for the measured level to halve. The low end stands for rapid decline, the high end for slow decline. As a reminder, the MRT is a mean duration of stay, worked out from the concentration-time curve. In general, AUC refers to the area under the concentration-time curve, a measure of exposure. A low value points to less exposure. As a reminder, the Vdss is a proportionality between amount in the body and measured concentration, not a real space. In general, Cmax refers to the highest concentration seen after dosing.

The subject of data set [1] is Clostridioides difficile. As to the kind of experiment: Antimicrobial activity against Clostridioides difficile CD10463 incubated for 20 to 24 hrs by broth microdilution method. The format is functional. In short, it runs like this:
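Broth microdilution in pre-reduced BHIS using two-fold serial dilutions and ~5 × 10⁵ cfu/mL inoculum. Incubated 20–24 h at 37°C, anaerobic (8% H₂, 8% CO₂, 84% N₂). MIC read by the Lambert-Pearson method; duplicates.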
Background: In broth dilution the organism is exposed to a series of concentrations in liquid medium.

Data set [2] can be described thus: Half life in non-antibioticc-treated C57Bl/6J mouse at 0.3 mg/kg, iv and measured after 5 mins to 24 hrs by LC/MS-SRM analysis. The format is ADME, organism-based. Conditions: in vivo. Summed up: (§1)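 Non-antibiotic-treated C57Bl/6J mice given a single i.v. dose of 0.3 mg/kg; n = 3 per time point. Bled at 5, 10, 30 min and 1, 2, 4, 8, 24 h. Plasma mixed with 2 volumes acetonitrile containing internal standard, centrifuged, supernatant quantified by LC/MS-SRM.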

Data set [3] can be described thus: MRT in non-antibioticc-treated C57Bl/6J mouse at 0.3 mg/kg, iv and measured after 5 mins to 24 hrs by LC/MS-SRM analysis. The format is ADME, organism-based. To be noted: in vivo. Summed up:
as §1

The nature of data set [4]: AUC in non-antibioticc-treated C57Bl/6J mouse at 0.3 mg/kg, iv and measured after 5 mins to 24 hrs by LC/MS-SRM analysis. The format is ADME, organism-based. More on the design: time upper 24 hr, time lower 0.083 hr, dose 0.3 mg/kg, route intravenous. To be noted: in vivo. Summed up: as §1
Data set [5] in a line: Volume of distribution at steady state in non-antibioticc-treated C57Bl/6J mouse at 0.3 mg/kg, iv and measured after 5 mins to 24 hrs by LC/MS-SRM analysis. The format is ADME, organism-based. To be noted: in vivo. In short, it runs like this:
as §1

The nature of data set [6]: Cmax in cefoperazone-treated C57Bl/6J mouse at 1 mg/kg, po dosed each day for 5 days by LC/MS-SRM analysis. The format is ADME, organism-based. More on the design: dose 1 mg/kg, route oral. To be noted: in vivo. Summed up:
(§2)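 C57Bl/6J mice pre-treated with cefoperazone 0.5 mg/mL in drinking water for 10 days, then a 2-day washout. Oral dose of 1 mg/kg given daily for 5 days. Bled at 5, 10, 30 min and 1, 2, 4, 10, 24 h after dosing on the first and final days; n = 3 per time point. Plasma mixed with 2 volumes acetonitrile containing internal standard, centrifuged, supernatant analysed by LC/MS-SRM.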

A short description of data set [7]: Half life in cefoperazone-treated C57Bl/6J mouse at 1 mg/kg, po dosed each day for 5 days by LC/MS-SRM analysis. The format is ADME, organism-based. Conditions: in vivo. Summed up: as §2
Data set [8] in a line: MRT in cefoperazone-treated C57Bl/6J mouse at 1 mg/kg, po dosed each day for 5 days by LC/MS-SRM analysis. The data set is classed as ADME, organism-based. To be noted: in vivo. Summed up:
as §2

Data set [9] is described as follows: Cmax in cecum of cefoperazone-treated C57Bl/6J mouse at 1 mg/kg, po dosed each day for 5 days and measured at 4 hrs post last dose by LC/MS-SRM analysis. Set-up: dose 1 mg/kg, route oral. The data set is classed as ADME, organism-based, Caecum. In short, it runs like this:
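Cefoperazone-pretreated mice (0.5 mg/mL in drinking water, 10 days; 2-day washout) dosed orally at 1 mg/kg daily for 5 days. On the final day, mice euthanized at 30 min, 4 h and 24 h post-dose and cecal contents collected. Samples homogenized in 4 volumes acetonitrile containing internal standard, centrifuged, supernatant analysed by LC/MS-SRM.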

Data set [10] has as its system Clostridioides difficile. As to the kind of experiment: Suppression of relapse of Clostridioides difficile 630 infection in cefoperazone-treated C57BL/6J mouse model of recurrent Clostridioides difficile 630 infection assessed as incidence of animals with microbial load (total vegetative cells plus spores) load below the limit of detection at 5 mg/kg, po for 5 days from day 4 to 9 after infection with spores measured on day 13 post drug cessation. The format is functional. In short, it runs like this:
(§3)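 Five-week-old C57BL/6J mice of both sexes given cefoperazone 0.5 mg/ml in drinking water for 5 days, then a 2-day washout. Oral challenge with C. difficile 630 spores on day 0. Oral gavage in 2-(hydroxypropyl)-cyclodextrin vehicle on days 4–9; n = 6 per group. Body weight recorded daily. Feces or cecal contents suspended 1:10 in PBS, serially diluted and plated on TCCFA, incubated anaerobically at 37°C for 24 h; results as CFU/g.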

Data set [11] relates to Clostridioides difficile. The data set is described as follows: Suppression of relapse of Clostridioides difficile 630 infection in cefoperazone-treated C57BL/6J mouse model of recurrent Clostridioides difficile 630 infection assessed as reduction in microbial load (total vegetative cells plus spores) at 5 mg/kg, po for 5 days from day 4 to 9 after infection with spores measured on day 9. The format is functional, organism-based. In short, it runs like this: as §3

Data set [12] deals with Clostridioides difficile. As to the kind of experiment: Suppression of relapse of Clostridioides difficile 630 infection in cefoperazone-treated C57BL/6J mouse model of recurrent Clostridioides difficile 630 infection assessed as reduction in toxin activity in cecal content at 5 mg/kg, po for 5 days from day 4 to 9 after infection with spores measured on day day 14. The data set is classed as functional, organism-based. In short, it runs like this:
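Mice challenged with strain 630 spores after cefoperazone; drug given 5 mg/kg by gavage, days 4–9, vehicle hydroxypropyl-cyclodextrin. Cecal content at day 14 diluted 1:10 in PBS, filtered, then serially diluted to 10⁻⁶. Dilutions preincubated 40 min at room temperature with PBS or antitoxin, then added to Vero cells overnight at 37°C. Titer is the reciprocal of the highest dilution rounding 80% of cells.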

Data set [13] concerns Clostridioides difficile. The data set is described as follows: Suppression of relapse of Clostridioides difficile 630 infection in cefoperazone-treated C57BL/6J mouse model of recurrent Clostridioides difficile 630 infection assessed as reduction in histopathological summary scores at 5 mg/kg, po for 5 days from day 4 to 9 after infection with spores measured on day day 14. The data set is classed as functional, organism-based. Summed up:
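Recurrent CDI model in cefoperazone-treated C57BL/6J mice challenged with strain 630 and gavaged on days 4–9 (n = 6 per group). At necropsy on day 14, H&E-stained cecum and colon scored 0–4 each for edema, inflammatory cell infiltration and epithelial damage. Scoring done blinded by a veterinary pathologist.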

The nature of data set [14]: Effect on gut microbiota in cefoperazone-treated C57BL/6J mouse model of recurrent Clostridioides difficile 630 infection assessed as increase in abundance of phylum Firmicutes at 5 mg/kg, po for 5 days from day 4 to 9 after infection with spores measured on day day 14 by 16S rRNA Illumina sequencing analysis. The data set is classed as ADME, organism-based. Conditions: in vivo, 120 h. In short, it runs like this:
(§4)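 Recurrent CDI model in cefoperazone-treated C57BL/6J mice challenged with strain 630 and gavaged on days 4–9 (n = 6 per group). Cecal tissue snips collected at necropsy underwent 16S rRNA gene community sequencing on Illumina MiSeq.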

A short description of data set [15]: Effect on gut microbiota in cefoperazone-treated C57BL/6J mouse model of recurrent Clostridioides difficile 630 infection assessed as increase in abundance of Lachnospiraceae at 5 mg/kg, po for 5 days from day 4 to 9 after infection with spores measured on day day 14 by 16S rRNA Illumina sequencing analysis. Conditions: in vivo, 120 h. The format is ADME, organism-based. Summed up:
as §4

A short description of data set [16]: Effect on gut microbiota in cefoperazone-treated C57BL/6J mouse model of recurrent Clostridioides difficile 630 infection assessed as increase in abundance of group-Ruminococcaceae at 5 mg/kg, po for 5 days from day 4 to 9 after infection with spores measured on day day 14 by 16S rRNA Illumina sequencing analysis. The data set is classed as ADME, organism-based. To be noted: in vivo, 120 h. Summed up: as §4

Data set [17] deals with Clostridioides difficile. The data set is described as follows: Suppression of relapse of Clostridioides difficile 630 infection in cefoperazone-treated C57BL/6J mouse model of recurrent Clostridioides difficile 630 infection assessed as reduction in group-Bacteroidaceae level at 5 mg/kg, po for 5 days from day 4 to 9 after infection with spores measured on day day 14. The data set is classed as functional, organism-based. In short, it runs like this:
as §4

For data set [18], the system named is Clostridioides difficile. The data set is described as follows: Suppression of relapse of Clostridioides difficile 630 infection in cefoperazone-treated C57BL/6J mouse model of recurrent Clostridioides difficile 630 infection assessed as reduction in group-Proteobacteria level at 5 mg/kg, po for 5 days from day 4 to 9 after infection with spores measured on day day 14. The data set is classed as functional, organism-based. In short, it runs like this:
as §4

Molecule `O=C(Nc1cc(C(F)(F)F)c(Oc2ccc(Cl)cc2)c(C(F)(F)F)c1)c1cc(Cl)cc(Cl)c1O` returned a minimum inhibitory concentration (MIC) against Clostridioides difficile [1] of 0.03 µM (≈ 0.0163 µg/mL). Besides, the results for the half-life in data set [2] and in data set [7] were 5 h and 10.7 h, respectively. In addition, the values for the MRT in data set [3] and in [8] were 5.26 h and 9.7 h, respectively. The AUC in data set [4] is 9.23 µM·h. The molecule also showed a Vdss in [5] of 7.9 mL. Also, the Cmax in data set [6] worked out at 1.78 µM; in data set [9], 50 µM. For the same molecule, the Activity in the data set on Clostridioides difficile [10] is 50%; in data set [14] it was “Non-Toxic”; in [15], “Non-Toxic”; in data set [16], “Non-Toxic”. The outcome in the data set on Clostridioides difficile [11], with Clostridioides difficile [12], in the data set on Clostridioides difficile [13], in the data set on Clostridioides difficile [17] and with Clostridioides difficile [18] was Active.
